ChEMBL document CHEMBL5674882, “Benzolactam-related compounds promote apoptosis of HIV-infected human cells via protein kinase C-induced HIV latency reversal” (J Biol Chem, 2019)
Calls of active or inactive are those of the source. No cut-off for these calls is given here.

Experiments:
[1] = biological target: T1, Protein kinase C (PKC) (Homo sapiens) (UniProt O94806+P41743+P17252+P05129+Q05655+P05771+Q05513+Q02156+P24723+Q15139+Q04759); test: Activation of PKC in human ACH-2 cells infected with latent HIV-1 assessed as reversal of HIV-1 latency by measuring increase in p24 antigen level at 5 to 50 nM incubated for 48 hrs in presence of 100 nM GSK525762A by chemiluminescent enzyme immunoassay; type: cell-based; settings: ACH-2 cell line, dose 5-50 nM
Outline: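 ACH-2 cells treated 48 h with 5–50 nM of the test agent, alone or combined with 100 nM GSK525762A (BRD4 inhibitor). Supernatant p24 measured by chemiluminescent immunoassay. Synergy or antagonism scored with the Bliss independence model (Δfaxy >0 synergy, <0 antagonism). Three independent experiments, mean ± S.D.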

[2] = Toxicity in human CD4+ T-cells assessed as elevation of supernatant cytokine concentrations of IL-13 incubated for 24 hrs by bead-based immunoassay; settings: cd4+ t cell
Outline: (§1)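 Purified CD4+ T-cells from healthy donors treated 24 h with 1 μm drug, 1 μm JQ1, or the combination. IL-2, IL-5, IL-6, IL-13, TNFα and IFN-γ in supernatants measured by flow-cytometry bead-based Th1/Th2 immunoassay. Run in duplicate.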

[3] = biological target: T1, Protein kinase C (PKC) (Homo sapiens); test: Activation of PKC in human J-Lat 10.6 cells infected with latent HIV-1 assessed as reversal of HIV-1 latency by measuring increase of GFP-positive cells at 400 nM incubated for 24 hrs by flow cytometry; type: cell-based; settings: filed as activator
[4] = biological target: T1, Protein kinase C (PKC) (Homo sapiens); test: Activation of PKC CD4+ T-cells purified from HIV-infected patient assessed as increase in transcription of HIV mRNA at 1 uM incubated for 24 hrs by qRT-PCR method; type: cell-based; settings: CD4+ T cell, filed as activator
Outline: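 CD4+ T-cells purified from PBMC of eight cART-treated HIV+ patients (cART ≥5 years, plasma viral load <20 copies/ml), plated at 2.5 × 10^6 cells/ml and treated 24 h. Total RNA extracted; HIV RNA quantified by qRT-PCR against a plasmid standard curve, normalized per ng input RNA, and expressed as fold over untreated cells. Medians of eight individuals; Mann-Whitney U test.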

[5] = system: ACH-2 cell line; test: Induction of apoptosis in human ACH-2 cells at 1 uM incubated for 48 hrs by propidium iodide/annexin-V staining based flow cytometry (reference value: 3.16%); type: functional
[6] = Toxicity in human CD4+ T-cells assessed as increase in ratio of CD69+ cells incubated for 24 hrs by flow cytometry; type: cell-based; settings: cd4+ t cell
Outline: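 Primary CD4+ T-cells from healthy donors treated with drug for 24 h. Cells stained with anti-CD25 and anti-CD69 antibodies (plus CD3, CD4, HLA-DR) for 30 min on ice, then marker-positive proportions quantified by flow cytometry.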

[7] = Toxicity in human PBMC assessed as reduction in cell viability after 5 days by WST8 assay; type: cell-based; settings: time 5 day
Outline: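 PBMC from a healthy donor exposed to drug, with viability determined at day 5. CC50 is the concentration reducing viability by 50%.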

[8] = Toxicity in human CD4+ T-cells assessed as elevation of supernatant cytokine concentrations of IL-5 incubated for 24 hrs by bead-based immunoassay; settings: cd4+ t cell; outline: as §1
[9] = system: J-Lat 6.3; test: Induction of apoptosis in human J-Lat 6.3 cells assessed as caspase-3 activation at 1 uM incubated for 24 hrs by flow cytometry (reference value: 2.43%); type: functional
Outline: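 Cells fixed in 1% paraformaldehyde, permeabilized, stained 30 min on ice with anti-active caspase-3 mAb, and analysed by flow cytometry. Three independent experiments.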

[10] = Toxicity in human CD4+ T-cells assessed as elevation of supernatant cytokine concentrations of IL-2 incubated for 24 hrs by bead-based immunoassay; settings: cd4+ t cell; outline: as §1
[11] = biological target: T1, Protein kinase C (PKC) (Homo sapiens); test: Activation of PKC in human J-Lat 10.6 cells infected with latent HIV-1 assessed as reversal of HIV-1 latency by measuring increase of GFP-positive cells at 100 to 400 nM in presence of 200 nM Prostratin incubated for 24 hrs by flow cytometry; type: cell-based; settings: filed as activator, dose 100-400 nM
[12] = biological target: T1, Protein kinase C (PKC) (Homo sapiens); test: Activation of PKC in human J-Lat 6.3 cells infected with latent HIV-1 assessed as reversal of HIV-1 latency by measuring increase of GFP-positive cells at 10 uM in presence of PKC delta inhibitor Rottlerin incubated for 24 hrs by flow cytometry; type: cell-based
Outline: (§2)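 J-Lat 6.3 cells pretreated 3 h with a PKC inhibitor: Gö 6983 1 µM, Gö 6976 1 µM, GF 109203X 1 µM, PKCθ/δ inhibitor 10 µM, or Rottlerin 1 µM. Then exposed to 10 µM compound for 24 h; GFP-positive cells counted by flow cytometry. Mean ± S.D.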

[13] = system: ACH-2 cell line; test: Induction of apoptosis in human ACH-2 cells at 1 uM incubated for 48 hrs after pre-incubated for 2 hrs with 20 uM caspase inhibitor Q-VD-Oph by propidium iodide/annexin-V staining based flow cytometry; type: functional, cell-based
Outline: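 ACH-2 or U1 cells pretreated 2 h with 20 µM pan-caspase inhibitor Q-VD-Oph, then exposed to 1 µM compound for 48 h. Annexin-V/PI staining by flow cytometry; apoptotic proportions compared with and without Q-VD-Oph. Mean ± S.D.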

[14] = biological target: T1, Protein kinase C (PKC) (Homo sapiens); test: Synergistic activation of PKC in CD4+ T-cells purified from HIV-infected patient assessed as increase in transcription of HIV mRNA at 1 uM incubated for 24 hrs in presence of 1 uM JQ1 by qRT-PCR method; type: cell-based; settings: CD4+ T cell, filed as activator
Outline: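 CD4+ T-cells purified from PBMC of patients on cART for at least 5 years with plasma viral load <20 copies/ml. Cells plated at 2.5 × 10^6 cells/ml and treated 24 h, alone or with 1 μm JQ1. Intracellular HIV RNA measured by qRT-PCR against a plasmid standard curve, normalised per ng input RNA, relative to untreated cells. Synergy assessed by Bliss independence model.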

[15] = Toxicity in human U-937 cells assessed as reduction in cell viability after 48 hrs by WST8 assay; type: cell-based
Outline: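 Parental, uninfected lines (A3.01 for ACH-2, U937 for U1) at 5 × 10^5 cells/ml cultured with or without drug. Viable cells read at 48 h (day 2) and expressed as % of untreated control. CC50 taken as the concentration lowering viability by 50%.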

[16] = biological target: T1, Protein kinase C (PKC) (Homo sapiens); test: Activation of PKC in human J-Lat 6.3 cells infected with latent HIV-1 assessed as reversal of HIV-1 latency by measuring increase of GFP-positive cells at 10 uM in presence of pan-PKC inhibitor Go-6983 incubated for 24 hrs by flow cytometry; type: cell-based; outline: as §2
[17] = system: ACH-2 cell line; test: Induction of apoptosis in human ACH-2 cells at 1 uM after 48 hrs by PI/annexin-V staining based flow cytometry; type: functional
[18] = biological target: T1, Protein kinase C (PKC) (Homo sapiens); test: Activation of PKC in human J-Lat 6.3 cells infected with latent HIV-1 assessed as reversal of HIV-1 latency by measuring increase of GFP-positive cells at 10 uM in presence of PKC alpha/beta inhibitor Go-6976 incubated for 24 hrs by flow cytometry; type: cell-based; outline: as §2

## CCCCCCCCCCc1ccc2c(c1)N(C)[C@@H](C(C)C)C(=O)N[C@H](CO)C2
[1]
  Activity: inactive
[2]
  Activity: Toxic
[3]
  Activity: 42.2%
[4]
  Activity: Active
[5]
  Activity: 58%
[6]
  Activity: Non-Toxic
[7]
  CC50 at 120 h: 39.9 µM
[8]
  Activity: Toxic
[9]
  Activity: 21.9%
[10]
  Activity: Toxic
[11]
  Activity: Active
[12]
  Activity: inactive
[13]
  Activity: inactive
[14]
  fold change (FC): 13.2
[15]
  CC50 at 48 h: 61.2 µM
[16]
  Activity: inactive
[17]
  Activity: 59.7%
[18]
  Activity: inactive
